From PubChem BioAssay
GRK2 aptamer HTS: human GRK2 inhibition via aptamer displacement; P25098; 330,000 tested, 0.59% active; inhibition of aptamer binding, % at 10 µM; bead flow cytometry, FAM-aptamer displacement from GRK2;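 active means inhibition of aptamer binding above 40%, roughly 3 SD of noise, on plates passing a quality check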;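 further: median bead fluorescence of bound FAM aptamer so fluorescent compounds give negative values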
STEP inh: inhibitors of human striatal-enriched phosphatase STEP; 360,000 tested, 0.25% active; recombinant STEP, OMFP fluorogenic substrate, fluorescence; inhibition, % at 20 µM; P54829;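 active means inhibition at 20 µM, scaled per plate between control wells, above about 37%, limit read from the data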;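 further: 0% = DMSO with enzyme and substrate and 100% = substrate only without enzyme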
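medium = Bis-Tris buffer pH 6.0, 2.5 mM DTT, 0.005% Tween 20 | test system = STEP (striatal-enriched tyrosine phosphatase) enzyme, cell-free | measure = normalized % inhibition | compound dosing = 20 µM, 1% DMSO | also added = 25 µM OMFP | schedule = reaction 20 min, ambient temperature | measured by = fluorescence read at 480 nm ex / 540 nm em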
SUMO1-SIM PPI: SUMO1-SIM interaction modulation. AID 602429. inhibition, % at 20 µM. SUMO1 binding to a labelled peptide, TR-FRET, 1 h. 360,000 tested, 0.33% active; in the data active means inhibition above about 37%
Target sequence (P63165 whole entry, looked up): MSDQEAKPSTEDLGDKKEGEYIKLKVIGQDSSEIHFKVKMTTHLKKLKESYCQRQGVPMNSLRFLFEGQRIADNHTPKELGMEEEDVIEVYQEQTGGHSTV
DNMT1 inh: DNMT1 (human) enzyme inhibition; P26358; DNMT1 molecular beacon, Hinp1I cleavage, fluorescence; inhibition (reported as % activation of signal), % at 10 µM; AID 588458; 360,000 tested, 0.83% active; in the data active means inhibition above about 50%
LMPTP block: LMPTP (human) inhibition; P24666; recombinant LMPTP-A, OMFP fluorogenic substrate, fluorescence intensity; inhibition, % at 20 µM; 360,000 tested, 0.22% active; AID 651560;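 active means compounds that cut the enzyme signal by at least half of the control window in the single-dose screen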;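 further: plate controls were DMSO wells with enzyme plus substrate for no effect and substrate without enzyme for full effect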
Target sequence (P24666 whole entry, looked up): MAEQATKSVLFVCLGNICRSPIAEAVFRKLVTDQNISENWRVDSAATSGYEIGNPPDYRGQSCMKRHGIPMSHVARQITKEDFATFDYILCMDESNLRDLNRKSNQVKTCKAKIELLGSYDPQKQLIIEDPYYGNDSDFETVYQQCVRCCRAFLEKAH
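Material: LMPTP-A; amount: 0.625 nM enzyme; doses: single 20 µM dose; times: reaction 50 min, room temperature, dark; technique: fluorescence intensity of OMFP turnover product; benchmarks: no-enzyme and uninhibited controls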
Scp1 inh: Scp-1 (human) phosphatase inhibition; Q9GZU7; Recombinant Scp1, phosphopeptide, malachite green phosphate absorbance; inhibition, % at 20 µM; 340,000 tested, 0.88% active;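 active means inhibition above about 50% at 20 µM, limit read from the data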;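 further: plate controls were DMSO wells with enzyme for no effect and wells lacking enzyme for full effect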
Target sequence (Q9GZU7 76-261 limits assumed): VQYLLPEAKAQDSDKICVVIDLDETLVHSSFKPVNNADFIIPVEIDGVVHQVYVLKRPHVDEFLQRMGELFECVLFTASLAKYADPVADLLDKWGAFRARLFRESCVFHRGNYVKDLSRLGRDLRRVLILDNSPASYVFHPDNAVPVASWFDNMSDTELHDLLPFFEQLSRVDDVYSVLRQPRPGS
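Test system: SCP-1 phosphatase catalytic domain, residues 76-261; measured by: colorimetric phosphate reagent with accelerator and stabiliser, absorbance at 630 nm; timing: enzyme reaction 45 min at room temperature, colour 5 min, stabilisation 30 min; also added: Phosphorylated 17-residue peptide substrate; compound dosing: one concentration, 20 µM, with 1.0% DMSO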
Beacon interf DR: beacon fluorescence artifact, dose response counter-screen | AID 602382 | 200 tested, under 10 active | molecular beacon fluorescence, spectral interference counter-screen | IC50, µM | shares compounds with DNMT1 inh; call rule not given here
DNMT1 confirm: DNMT1 inhibition confirmation, single concentration; shares compounds with DNMT1 inh; DNMT1 molecular beacon HinP1I cleavage, fluorescence; 2,300 tested, 8% active; inhibition, % at 10 µM;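 active means average inhibition of at least 30% in the single-concentration confirmation test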
Beacon interf: shows spectral interference in the DNMT1 beacon assay. shares compounds with DNMT1 inh. DNMT1 molecular beacon spectral interference counterscreen, fluorescence 485/520. 2,300 tested, 1% active. activation (fluorescence interference), % at 10 µM;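 active means activation of at least 30% at 10 µM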;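 further: DNMT1 catalytic domain with a HinP1I cleavage step and a FAM/dabcyl DNA beacon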
Numbers without * were called inactive. Compounds with a hit are over-represented: about 2.1% of the library has one in this group of screens.

CCNc1nc(NCC)nc(C(=O)NN)n1 was read as GRK2 aptamer HTS 0, STEP inh 0, SUMO1-SIM PPI -2, DNMT1 inh 91*, LMPTP block -1, Scp1 inh -4, DNMT1 confirm 5 and Beacon interf 6.
For CCn1c2ccccc2c2cc(NC(=O)N3CCCCC3)ccc21 the results were STEP inh 2, SUMO1-SIM PPI 6, DNMT1 inh 4 and LMPTP block 0.
Screening O=C(O)CN1C(=O)/C(=C/c2ccc(SCc3ccccc3)o2)SC1=S returned STEP inh 12, SUMO1-SIM PPI 4, DNMT1 inh 76*, LMPTP block 9, Scp1 inh 59*, DNMT1 confirm 20 and Beacon interf 8.
Screening Nc1c(C(=O)NCc2ccccc2)c2nc3ccccc3nc2n1-c1ccc2c(c1)OCO2 returned GRK2 aptamer HTS 0, STEP inh -4, SUMO1-SIM PPI 14, DNMT1 inh 56*, LMPTP block 1, Scp1 inh -5, DNMT1 confirm 1 and Beacon interf 2.
Screening CCOc1cc(/C=C2\SC(N)=NC2=O)ccc1O returned GRK2 aptamer HTS 3, STEP inh 2, SUMO1-SIM PPI -27, DNMT1 inh 3, LMPTP block -5 and Scp1 inh -3.
`COc1cc([C@H]2OC[C@H]3[C@@H]2CO[C@H]3c2ccc(O)c(OC)c2)ccc1O` gave GRK2 aptamer HTS 0, STEP inh -1, SUMO1-SIM PPI 6, DNMT1 inh -6, LMPTP block -1 and Scp1 inh -8.
For Cc1ccc(/C=C/C(=O)O)cc1S(=O)(=O)Nc1ccc(C(=O)O)cc1 the results were GRK2 aptamer HTS 0, STEP inh -1, SUMO1-SIM PPI 11, DNMT1 inh 67*, LMPTP block -1, Scp1 inh -1, DNMT1 confirm 2 and Beacon interf 24.
For C[C@H](CO)N1C[C@H](C)[C@@H](CN(C)S(=O)(=O)c2cn(C)cn2)Oc2ncc(Br)cc2C1=O the results were STEP inh -1, SUMO1-SIM PPI -3, DNMT1 inh 0 and LMPTP block -2.
Screening COC(=O)C1=C(O)/C(=C\c2ccc(CNC(=O)C(=O)Nc3ccc(C)cc3)o2)N=C1C returned GRK2 aptamer HTS 0, STEP inh 5, SUMO1-SIM PPI 20, DNMT1 inh 96*, LMPTP block 16, Scp1 inh -7, DNMT1 confirm 4 and Beacon interf 4.
Screening CCN(CC)CCOc1ccc2c(c1)C(=NO)c1cc(OCCN(CC)CC)ccc1-2 returned GRK2 aptamer HTS 0, STEP inh 0, SUMO1-SIM PPI -27, DNMT1 inh 61*, LMPTP block 5, Scp1 inh 13, Beacon interf DR >99, DNMT1 confirm 34* and Beacon interf -3.
For CC1(C)CC2(CCCN(CC(O)(c3ccccc3)c3ccccc3)C2)CCO1 (stereo not given) the results were GRK2 aptamer HTS 3, STEP inh 1, SUMO1-SIM PPI 2, DNMT1 inh 94*, LMPTP block 1, Scp1 inh -6, DNMT1 confirm 4 and Beacon interf 3.
`CC(C)Cn1c(N)c(C(=O)NCC2CCCO2)c2nc3ccccc3nc21` (stereo not given) gave GRK2 aptamer HTS 4, STEP inh 4, SUMO1-SIM PPI 39, DNMT1 inh 74*, LMPTP block 19, Scp1 inh -4, DNMT1 confirm 10 and Beacon interf 1.
Screening Cc1csc(N=Cc2ccc([N+](=O)[O-])o2)n1 returned STEP inh 8, SUMO1-SIM PPI 25, DNMT1 inh 86*, LMPTP block 43, DNMT1 confirm 4 and Beacon interf -5.
`CCN1C(=O)CSC1=Nc1ccc(C(=O)OC)cc1` gave STEP inh -3, SUMO1-SIM PPI -3, DNMT1 inh 3 and LMPTP block 0.
O=C(N/N=C\c1ccc(Br)o1)C1COc2ccccc2O1 (stereo not given) was read as GRK2 aptamer HTS 10, STEP inh 4, SUMO1-SIM PPI 3, DNMT1 inh 51*, LMPTP block 2, Scp1 inh 40, DNMT1 confirm 4 and Beacon interf 2.
`COc1ccc(Br)cc1S(=O)(=O)N1CCN=C1c1ccccc1` gave GRK2 aptamer HTS 0, STEP inh -2, SUMO1-SIM PPI -6, DNMT1 inh -2, LMPTP block 0 and Scp1 inh -7.
Screening C[n+]1cccc2c(Br)ccc([O-])c21 returned GRK2 aptamer HTS 24, STEP inh 17, SUMO1-SIM PPI 49*, DNMT1 inh 84*, LMPTP block 53*, Scp1 inh -15, DNMT1 confirm -1 and Beacon interf 2.
Screening O=C(/C=C/c1ccc(Cl)cc1Cl)N1CCN(c2ccccc2[N+](=O)[O-])CC1 returned GRK2 aptamer HTS 0, STEP inh 4, SUMO1-SIM PPI 0, DNMT1 inh 92*, LMPTP block 7, Scp1 inh -14, DNMT1 confirm 1 and Beacon interf -2.
c1ccc2c(c1)OC(CCCN1CCCCC1)c1ccccc1S2 (stereo not given) was read as GRK2 aptamer HTS 0, STEP inh 4, SUMO1-SIM PPI 1, DNMT1 inh 1, LMPTP block 0 and Scp1 inh 3.
`CC(=O)N1CCN(c2cc(-c3ccccc3)nc3cc(-c4cccc(Cl)c4)nn23)CC1` gave STEP inh -2, SUMO1-SIM PPI -1, DNMT1 inh -12 and LMPTP block 5.
Nc1ccc(S(=O)(=O)Nc2nccs2)cc1N=Nc1ccccc1[N+](=O)[O-] was read as STEP inh -1, SUMO1-SIM PPI 16, DNMT1 inh 77*, LMPTP block 9, Scp1 inh 7, Beacon interf DR >99, DNMT1 confirm 80* and Beacon interf -3.
